Active and inactive are the calls of the source. No cut-off for these calls is given here.
What was measured:
[1] = molecular target: Rhodesain (Trypanosoma brucei rhodesiense) (UniProt Q95PM0); assay: Inhibition of recombinant Trypanosoma brucei rhodesiense rhodesain expressed in Pichia pastoris assessed as first order rate constant using Cbz-Phe-Arg-AMC as substrate after 30 mins by fluorescence assay
How it was run: (§1)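 Recombinant rhodesain with fluorogenic substrate Cbz-Phe-Arg-AMC. Preliminary screen at a fixed inhibitor concentration of 50 µM. Equal volume of DMSO served as negative control and E-64 as irreversible positive control. Active compounds went on to continuous assays at seven concentrations, from minimally to fully inhibitory, giving kinac (min-1), Ki (nM) and k2nd = kinac/Ki (M-1 min-1).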

[2] = molecular target: T1, Procathepsin L (Homo sapiens, UniProt P07711); assay: Inhibition of human cathepsin L assessed as second order rate constant using Cbz-Phe-Arg-AMC as substrate after 10 mins by fluorescence assay
Target sequence in this assay (P07711 114-333 limits assumed): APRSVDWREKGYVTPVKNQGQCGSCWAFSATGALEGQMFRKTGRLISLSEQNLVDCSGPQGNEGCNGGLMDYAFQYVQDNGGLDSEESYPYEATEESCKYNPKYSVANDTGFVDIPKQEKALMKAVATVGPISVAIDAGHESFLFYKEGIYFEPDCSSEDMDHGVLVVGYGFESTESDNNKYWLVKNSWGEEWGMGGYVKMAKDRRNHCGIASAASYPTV

[3] = molecular target: T1, Procathepsin L; assay: Inhibition of human cathepsin L assessed as first order rate constant using Cbz-Phe-Arg-AMC as substrate after 10 mins by fluorescence assay
Target sequence in this assay (P07711 114-333 limits assumed): as above

[4] = molecular target: T2, Falcipain 2 (Plasmodium falciparum, UniProt Q9N6S8); assay: Inhibition of recombinant Plasmodium falciparum falcipain-2 expressed in Escherichia coli M15(pREP4) using Cbz-Phe-Arg-AMC as substrate by fluorescence assay
T2 sequence (Q9N6S8 whole entry): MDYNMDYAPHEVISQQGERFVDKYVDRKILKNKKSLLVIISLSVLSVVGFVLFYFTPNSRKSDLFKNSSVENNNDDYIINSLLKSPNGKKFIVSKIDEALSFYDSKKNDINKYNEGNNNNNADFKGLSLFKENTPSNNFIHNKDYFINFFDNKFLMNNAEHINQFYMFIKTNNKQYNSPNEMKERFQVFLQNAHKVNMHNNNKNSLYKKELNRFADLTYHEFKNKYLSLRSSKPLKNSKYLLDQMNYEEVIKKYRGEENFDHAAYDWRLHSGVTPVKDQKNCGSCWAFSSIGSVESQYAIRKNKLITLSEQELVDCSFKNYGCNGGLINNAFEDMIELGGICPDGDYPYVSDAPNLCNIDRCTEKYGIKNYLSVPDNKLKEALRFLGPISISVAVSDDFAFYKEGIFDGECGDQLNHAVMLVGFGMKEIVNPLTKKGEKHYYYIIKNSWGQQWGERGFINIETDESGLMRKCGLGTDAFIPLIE

[5] = molecular target: Rhodesain (Trypanosoma brucei rhodesiense) (UniProt Q95PM0); assay: Inhibition of recombinant Trypanosoma brucei rhodesiense rhodesain expressed in Pichia pastoris assessed as second order rate constant using Cbz-Phe-Arg-AMC as substrate after 30 mins by fluorescence assay; how it was run: as §1
[6] = molecular target: T1, Procathepsin L; assay: Inhibition of human cathepsin L using Cbz-Phe-Arg-AMC as substrate after 10 mins by fluorescence assay
Target sequence in this assay (P07711 whole entry): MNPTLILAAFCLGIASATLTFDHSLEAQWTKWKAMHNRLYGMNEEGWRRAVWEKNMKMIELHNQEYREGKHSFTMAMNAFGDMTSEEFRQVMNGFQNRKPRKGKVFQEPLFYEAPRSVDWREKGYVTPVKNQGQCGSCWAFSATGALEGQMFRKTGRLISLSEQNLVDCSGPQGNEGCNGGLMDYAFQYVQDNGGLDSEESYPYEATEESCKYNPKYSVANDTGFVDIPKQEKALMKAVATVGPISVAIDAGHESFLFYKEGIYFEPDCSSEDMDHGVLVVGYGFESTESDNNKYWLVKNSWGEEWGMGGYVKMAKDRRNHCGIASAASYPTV

[7] = molecular target: Rhodesain (Trypanosoma brucei rhodesiense, UniProt Q95PM0); assay: Inhibition of recombinant Trypanosoma brucei rhodesiense rhodesain expressed in Pichia pastoris using Cbz-Phe-Arg-AMC as substrate after 30 min by fluorescence assay
Rhodesain, sequence (Q95PM0 whole entry): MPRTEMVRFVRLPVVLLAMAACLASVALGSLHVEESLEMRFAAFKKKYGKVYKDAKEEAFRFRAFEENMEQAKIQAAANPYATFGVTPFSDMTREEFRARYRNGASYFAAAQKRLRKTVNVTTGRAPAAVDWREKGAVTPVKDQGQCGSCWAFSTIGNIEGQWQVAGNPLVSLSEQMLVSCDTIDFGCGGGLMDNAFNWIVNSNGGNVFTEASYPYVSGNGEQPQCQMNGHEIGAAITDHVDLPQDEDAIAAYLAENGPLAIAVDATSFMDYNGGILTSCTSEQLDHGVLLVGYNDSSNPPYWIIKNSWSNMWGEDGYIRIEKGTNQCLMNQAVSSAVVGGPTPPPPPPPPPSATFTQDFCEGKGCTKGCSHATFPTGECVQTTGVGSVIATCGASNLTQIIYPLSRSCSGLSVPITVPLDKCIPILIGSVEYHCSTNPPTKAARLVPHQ
How it was run: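 Recombinant rhodesain with fluorogenic Cbz-Phe-Arg-AMC substrate. Compounds were first screened at a fixed 50 µM, with DMSO as negative control and an irreversible clan CA cysteine-protease inhibitor as positive control. Continuous assays at seven inhibitor concentrations, from minimally to fully inhibitory, gave kinac (min-1) and Ki, with k2nd = kinac/Ki (M-1 min-1).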

[8] = Cytotoxicity against human HeLa cells assessed as decrease in cell viability after 48 hrs by MTT assay; type: cell-based
[9] = system: Trypanosoma brucei brucei; assay: Antiparasitic activity against bloodstream form of Trypanosoma brucei brucei 449 after 48 hrs by ATPlite assay; type: functional; conditions: Trypanosoma brucei, 449, 48 h
[10] = Selectivity index, ratio of CC50 for human HeLa cells to EC50 for Trypanosoma brucei brucei 449 for 48 hrs; type: toxicity, cell-based; conditions: read-out: Ratio CC50/EC50
[11] = system: Trypanosoma brucei brucei; assay: Inhibition of trypanothione synthetase in blood stream of Trypanosoma brucei brucei assessed as cellular content of free trypanothione after 24 hrs by HPLC analysis
How it was run: (§2)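 Bloodstream-form T. brucei were seeded at 1 x10^5 cells/ml and treated for 24 h, with untreated cells as control. Free thiols (GSH, T(SH)2), and free thiols plus disulfides (GSSG, TS2), were labelled with monobromobimane and quantified by HPLC. Values are mean ± SD of three independent experiments.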

[12] = system: Trypanosoma brucei brucei; assay: Effect on protein bound glutathione level in blood stream of Trypanosoma brucei brucei; type: functional
[13] = system: Trypanosoma brucei brucei; assay: Inhibition of trypanothione synthetase in blood stream of Trypanosoma brucei brucei assessed as cellular content of free trypanothione at 3 uM after 24 hrs by HPLC analysis (reference value: 340 uM); how it was run: as §2
[14] = system: Trypanosoma brucei brucei; assay: Effect on glutathione level in blood stream of Trypanosoma brucei brucei at 3 uM after 24 hrs by HPLC analysis; type: functional; how it was run: as §2
[15] = system: Plasmodium falciparum; assay: Antiparasitic activity against Plasmodium falciparum W2 after 48 hrs by YOYO-1 probe-based flow cytometry; type: functional; conditions: W2, 48 h
[16] = system: Trypanosoma brucei brucei; assay: Antiparasitic activity against bloodstream form of Trypanosoma brucei brucei 449 after 24 hrs by ATPlite assay; type: functional; conditions: Trypanosoma brucei, 449, 24 h

Rhodesain (Trypanosoma brucei rhodesiense), sequence (Q95PM0 1-450): as the sequence (Q95PM0 whole entry) above

| SMILES | Kinact [1] [min⁻¹] | K [2] [×10³ /M/min] | Kinact [3] [min⁻¹] | IC50 [4] [nM] | K [5] [×10³ /M/min] | Ki [6] [nM] | Ki [7] [nM] | CC50 at 48 h [8] [nM] | EC50 [9] [nM] | selectivity ratio at 48 h [10] | inhibition [11] | Activity [12] | Activity [13] [µM] | Activity [14] | EC50 [15] [nM] | EC50 [16] [nM] |
| --- | --- | --- | --- | --- | --- | --- | --- | --- | --- | --- | --- | --- | --- | --- | --- | --- |
| CC(C)C[C@H](NC(=O)[C@H]1O[C@@H]1C(=O)O)C(=O)NCCCCN=C(N)N [E-64] | 0.009 | 110 | 0.0032 | 250 | 261 | 30 | 35 | – | – | – | – | – | – | – | – | – |
| CC(=O)/C=C/[C@H](CCc1ccccc1)NC(=O)[C@H](Cc1ccccc1)NC(=O)OCc1ccccc1 | 0.00255 | 5750 | 0.002 | 3010 | 67000 | 0.4 | 0.038 | 7900 | 2970 | 2.6 | Dose-dependent effect | inactive | 160 | Dose-dependent effect | 7030 | 3180 |
| N#C/C=C/[C@H](CCc1ccccc1)NC(=O)[C@H](Cc1ccccc1)NC(=O)OCc1ccccc1 | 0.0005 | 9.3 | 0.0022 | > 50000 | 12 | 240 | 46 | – | – | – | – | – | – | – | > 10000 | – |
| CC(=O)/C=C/[C@H](CCc1ccccc1)NC(=O)[C@H](Cc1ccccc1)NC(=O)OCc1ccc([N+](=O)[O-])cc1 | 0.0017 | 737 | 0.0016 | 780 | 24400 | 2.2 | 0.074 | – | 4980 | – | – | – | – | – | 7180 | 6050 |
| O=C(N[C@@H](Cc1ccccc1)C(=O)N[C@H](/C=C/S(=O)(=O)c1ccccc1)CCc1ccccc1)OCc1ccc([N+](=O)[O-])cc1 | 0.0024 | 65 | 0.003 | > 50000 | 334 | 45 | 7.2 | – | 4070 | – | – | – | – | – | > 10000 | 5480 |
| COC(=O)/C=C/[C@H](CCc1ccccc1)NC(=O)[C@H](CC(C)C)NC(=O)OCc1ccc([N+](=O)[O-])cc1 | 0.0023 | 35 | 0.0014 | 9630 | 152 | 41 | 17 | – | – | – | – | – | – | – | 3970 | – |
| CC(C)C[C@H](NC(=O)OCc1ccccc1)C(=O)N[C@H](/C=C/S(=O)(=O)c1ccccc1)CCc1ccccc1 | 0.0028 | 1570 | 0.0009 | 780 | 342 | 0.61 | 9.1 | 12200 | 2620 | 4.6 | – | – | – | – | 1530 | 2500 |
| N#C/C=C/[C@H](CCc1ccccc1)NC(=O)[C@H](Cc1ccccc1)NC(=O)OCc1ccc([N+](=O)[O-])cc1 | 0.0004 | – | – | > 50000 | 0.26 | – | 1740 | – | – | – | – | – | – | – | > 10000 | – |
| CC(=O)/C=C/[C@H](CCc1ccccc1)NC(=O)[C@H](CC(C)C)NC(=O)OCc1ccc([N+](=O)[O-])cc1 | 0.0027 | 739 | 0.0026 | 110 | 2970 | 3.5 | 0.9 | 8200 | 2480 | 3.3 | – | – | – | – | 2740 | 3230 |

— ChEMBL document CHEMBL4038340, “Development of Novel Peptide-Based Michael Acceptors Targeting Rhodesain and Falcipain-2 for the Treatment of Neglected Tropical Diseases (NTDs)” (J Med Chem, 2017)
